In ChEMBL document CHEMBL1681707, “Thienopyrrole acetic acids as antagonists of the CRTH2 receptor” (Bioorg Med Chem Lett, 2011):
One block for each molecule: values may come before it.

Assays:
[1] = Metabolic stability in rat liver microsomes assessed as compound remaining after 30 mins; format: ADME, Microsome; conditions: read-out: Stability
Outline: (§1)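 Incubation with rat or human liver microsomes for 30 min. Percent of parent remaining at 30 min reported.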

[2] = biological target: T1, Prostaglandin D2 receptor (Homo sapiens, UniProt Q13258); test: Displacement of [3H]PGD2 from human DP1 receptor expressed in HEK293 cell membranes
T1 sequence (Q13258 whole entry): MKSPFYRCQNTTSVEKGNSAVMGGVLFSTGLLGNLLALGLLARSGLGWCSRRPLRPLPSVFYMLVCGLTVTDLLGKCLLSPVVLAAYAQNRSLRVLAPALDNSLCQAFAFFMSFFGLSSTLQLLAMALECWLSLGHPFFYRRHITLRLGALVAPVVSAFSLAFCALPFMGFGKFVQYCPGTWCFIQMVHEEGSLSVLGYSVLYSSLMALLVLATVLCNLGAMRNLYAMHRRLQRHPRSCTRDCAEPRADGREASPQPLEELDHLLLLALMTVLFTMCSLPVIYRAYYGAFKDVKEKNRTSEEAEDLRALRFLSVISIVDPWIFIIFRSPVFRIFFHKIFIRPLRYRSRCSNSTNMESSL
Outline: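 Radioligand binding on membranes from HEK293 cells expressing human DP-1. Test compounds dissolved in DMSO, run at 1% (v/v) final DMSO. PGD2 used at 1 μM final concentration.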

[3] = biological target: T2, Prostaglandin D2 receptor 2 (Homo sapiens, UniProt Q9Y5Y4); test: Displacement of [3H]PGD2 from human CRTH2 receptor expressed in HEK293 cell membranes
T2 sequence (Q9Y5Y4 whole entry): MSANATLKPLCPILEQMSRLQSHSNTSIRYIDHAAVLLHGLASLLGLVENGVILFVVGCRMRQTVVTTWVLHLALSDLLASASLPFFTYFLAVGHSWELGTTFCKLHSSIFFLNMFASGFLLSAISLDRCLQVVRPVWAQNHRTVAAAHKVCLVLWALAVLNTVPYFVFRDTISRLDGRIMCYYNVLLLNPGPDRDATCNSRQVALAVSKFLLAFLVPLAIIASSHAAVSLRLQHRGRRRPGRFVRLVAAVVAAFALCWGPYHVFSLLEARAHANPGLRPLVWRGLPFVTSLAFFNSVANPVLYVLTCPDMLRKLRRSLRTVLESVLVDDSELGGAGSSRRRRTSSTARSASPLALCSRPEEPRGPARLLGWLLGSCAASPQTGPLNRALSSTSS
Outline: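 Radioligand binding on membranes from HEK293.F cells transiently transfected with human CRTH2 cDNA. Test compounds dissolved in DMSO, run at 1% (v/v) final DMSO. PGD2 used at 1 μM final concentration. Values are means of n = 2-4 experiments.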

[4] = biological target: Voltage-gated inwardly rectifying potassium channel KCNH2 (Homo sapiens, UniProt Q12809); test: Displacement of [3H]Dofetilide from human hERG potassium channel expressed in HEK293 cell membranes
[5] = Metabolic stability in human liver microsomes assessed as compound remaining after 30 mins; format: ADME, Microsome; conditions: read-out: Stability; outline: as §1
[6] = biological target: T2, Prostaglandin D2 receptor 2; test: Antagonist activity at human CRTH2 receptor expressed in CHO/Ga16 cells co-expressing Galpha16 protein assessed as calcium flux by FLIPR assay; format: functional, cell-based
Outline: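 CHO cells co-expressing Gα16 and stably transfected with human CRTH2; antagonism read as calcium flux; IC50 determined.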

[7] = AUC in BALB/c mouse at 30 mg/kg, po administered through 0.2 % Tween 80/0.5 % HPMC formulation; format: ADME, organism-based; design: dose 30 mg/kg, route oral; conditions: plasma
Outline: (§2)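 Oral dosing at 30 mpk in female BALB/c mice, given as a solution in 0.2% Tween 80/0.5% HPMC, as an early bioavailability assessment.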

[8] = Cmax in BALB/c mouse at 30 mg/kg, po administered through 0.2 % Tween 80/0.5 % HPMC formulation; format: ADME, organism-based; design: dose 30 mg/kg, route oral; conditions: in vivo; outline: as §2

Chain of Voltage-gated inwardly rectifying potassium channel KCNH2 (Q12809 whole entry): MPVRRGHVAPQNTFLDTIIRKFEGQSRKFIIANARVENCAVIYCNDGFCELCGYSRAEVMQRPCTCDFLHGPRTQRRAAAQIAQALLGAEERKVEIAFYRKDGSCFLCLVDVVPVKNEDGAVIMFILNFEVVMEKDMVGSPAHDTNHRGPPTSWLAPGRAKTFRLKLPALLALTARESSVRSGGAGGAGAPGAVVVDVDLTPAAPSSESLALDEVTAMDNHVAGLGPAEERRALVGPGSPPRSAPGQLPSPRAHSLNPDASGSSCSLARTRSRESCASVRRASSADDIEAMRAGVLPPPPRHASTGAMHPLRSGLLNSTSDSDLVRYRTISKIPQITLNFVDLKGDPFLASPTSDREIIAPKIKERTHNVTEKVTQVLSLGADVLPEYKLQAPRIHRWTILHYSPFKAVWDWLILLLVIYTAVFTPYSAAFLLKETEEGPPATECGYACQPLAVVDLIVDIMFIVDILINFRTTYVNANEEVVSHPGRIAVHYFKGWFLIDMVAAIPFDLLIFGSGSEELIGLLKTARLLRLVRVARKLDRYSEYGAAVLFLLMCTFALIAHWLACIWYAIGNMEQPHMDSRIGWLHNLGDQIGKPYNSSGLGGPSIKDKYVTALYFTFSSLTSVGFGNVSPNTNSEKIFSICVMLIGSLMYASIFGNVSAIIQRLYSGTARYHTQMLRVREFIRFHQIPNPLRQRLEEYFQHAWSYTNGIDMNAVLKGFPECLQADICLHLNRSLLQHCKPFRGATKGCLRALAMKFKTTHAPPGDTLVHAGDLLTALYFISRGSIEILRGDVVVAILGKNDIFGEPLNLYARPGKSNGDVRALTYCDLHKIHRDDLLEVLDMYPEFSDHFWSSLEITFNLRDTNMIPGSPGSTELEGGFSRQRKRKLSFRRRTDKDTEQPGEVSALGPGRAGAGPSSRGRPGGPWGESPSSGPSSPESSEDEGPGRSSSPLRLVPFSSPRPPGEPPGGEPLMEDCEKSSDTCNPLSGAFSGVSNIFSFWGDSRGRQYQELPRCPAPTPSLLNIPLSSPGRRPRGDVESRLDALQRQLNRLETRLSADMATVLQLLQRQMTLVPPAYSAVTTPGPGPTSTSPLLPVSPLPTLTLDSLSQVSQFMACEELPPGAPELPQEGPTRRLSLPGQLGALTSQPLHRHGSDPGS

SMILES: Cc1c(CC(=O)O)c2ccsc2n1Cc1ccc(S(C)(=O)=O)cc1Cl
remaining at 0.5 h [1]: 99% | IC50 [2]: > 50 µM | IC50 [3]: 10 nM | IC50 [4]: 45 µM | remaining at 0.5 h [5]: 97%

IC50 [3]: 390 nM
SMILES: Cc1c(CC(=O)O)c2ccsc2n1S(=O)(=O)c1ccc(S(=O)(=O)N2CCCC2)cc1

SMILES: Cc1c(CC(=O)O)c2ccsc2n1Cc1ccc(S(=O)(=O)N(C)C2CCCCC2)cc1
remaining at 0.5 h [1]: 57% | IC50 [2]: > 50 µM | IC50 [3]: 20 nM | IC50 [4]: 31 µM | remaining at 0.5 h [5]: 62%

IC50 [3]: 1630 nM
SMILES: Cc1c(CC(=O)O)c2ccsc2n1S(=O)(=O)c1ccc(F)cc1

IC50 [3]: 190 nM
SMILES: Cc1c(CC(=O)O)c2ccsc2n1Cc1ccc(S(=O)(=O)N(C)C)cc1

IC50 [3]: 330 nM
SMILES: Cc1cc2c(CC(=O)O)c(C)n(Cc3ccc(S(C)(=O)=O)cc3Cl)c2s1

IC50 [3]: 5000 nM
SMILES: CS(=O)(=O)c1ccc(S(=O)(=O)n2cc(CC(=O)O)c3sccc32)cc1

IC50 [3]: 1500 nM
SMILES: Cc1csc2c1c(CC(=O)O)c(C)n2Cc1ccc(S(C)(=O)=O)cc1

IC50 [3]: 2750 nM
SMILES: Cc1c(CC(=O)O)c2ccsc2n1S(=O)(=O)c1ccccc1

IC50 [3]: 1300 nM
SMILES: Cc1csc2c1c(CC(=O)O)c(C)n2S(=O)(=O)c1ccc(S(C)(=O)=O)cc1

IC50 [3]: 70 nM
SMILES: Cc1c(CC(=O)O)c2ccsc2n1Cc1ccc(S(=O)(=O)N2CCOCC2)cc1

SMILES: Cc1c(CC(=O)O)c2ccsc2n1Cc1ccc(S(C)(=O)=O)cc1
IC50 [6]: 130 nM | remaining at 0.5 h [1]: 90% | IC50 [2]: > 50 µM | IC50 [3]: 50 nM | IC50 [4]: 31 µM | remaining at 0.5 h [5]: 91%

IC50 [3]: 230 nM
SMILES: Cc1c(CC(=O)O)c2ccsc2n1S(=O)(=O)c1ccc(S(=O)(=O)N2CCOCC2)cc1

IC50 [3]: 1800 nM
SMILES: Cc1cc2c(CC(=O)O)c(C)n(Cc3ccc(S(C)(=O)=O)cc3)c2s1

AUC [7]: 16400 ng·h/mL | remaining at 0.5 h [1]: 100% | IC50 [2]: > 50 µM | IC50 [3]: 90 nM | remaining at 0.5 h [5]: 100% | Cmax [8]: 7800 ng/mL
SMILES: Cc1c(CC(=O)O)c2ccsc2n1S(=O)(=O)c1ccc(S(C)(=O)=O)cc1
IC50 [4]: > 100 µM

IC50 [3]: 4000 nM
SMILES: CS(=O)(=O)c1ccc(S(=O)(=O)n2cc(CC(=O)O)c3ccsc32)cc1

IC50 [3]: 3000 nM
SMILES: Cc1c(CC(=O)O)c2ccsc2n1S(=O)(=O)c1ccc(C#N)cc1

IC50 [3]: 1130 nM
SMILES: Cc1c(CC(=O)O)c2ccsc2n1S(=O)(=O)c1ccc(C(F)(F)F)cc1
